According to ChEMBL document CHEMBL4373640, “Synthesis and antitumor activity of aza-brazilan derivatives containing imidazolium salt pharmacophores” (Medchemcomm, 2019):

Assays:
SW480 = experiment: Cytotoxicity against human SW480 cells assessed as reduction in cell viability after 48 hrs by MTS assay; assay type: functional, cell-based; conditions: SW480, 48 h
In short: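 Cells (5 × 10^3 per well) were plated 12 h before treatment, then exposed continuously to compound for 48 h. MTS was added, with 1–4 h incubation at 37 °C and OD read at 490 nm. IC50 is the concentration cutting OD by 50% versus untreated cells, taken from dose–response curves. Values are the mean of three independent determinations.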

[1] = Cell cycle arrest in human SMMC-7221 cells assessed as accumulation at G0/G1 phase at 1 uM after 24 hrs by propidium iodide/RNase A staining based FACSCalibur flow cytometry analysis (reference value: 72.17 +/- 1.0 %); assay type: functional
[2] = Cell cycle arrest in human SMMC-7221 cells assessed as accumulation at S phase at 1 uM after 24 hrs by propidium iodide/RNase A staining based FACSCalibur flow cytometry analysis (reference value: 14.733 +/- 1.29 %); assay type: functional
[3] = Cell cycle arrest in human SMMC-7221 cells assessed as accumulation at sub-G1 phase at 2 uM after 24 hrs by propidium iodide/RNase A staining based FACSCalibur flow cytometry analysis (reference value: 4.03 +/- 0.47 %); assay type: functional
[4] = Induction of apoptosis in human SMMC-7221 cells assessed as early apoptotic cells at 0.5 uM after 48 hrs by AnnexinV-FITC/propidium iodide staining based FACSCalibur flow cytometry analysis (reference value: 0.106 %); assay type: functional
[5] = Induction of apoptosis in human SMMC-7221 cells assessed as late apoptotic cells at 2 uM after 48 hrs by AnnexinV-FITC/propidium iodide staining based FACSCalibur flow cytometry analysis (reference value: 7.7 %); assay type: functional
[6] = Induction of apoptosis in human SMMC-7221 cells assessed as viable cells at 4 uM after 48 hrs by AnnexinV-FITC/propidium iodide staining based FACSCalibur flow cytometry analysis (reference value: 89.8 %); assay type: functional; conditions: SMMC-7221, 48 h, read-out: Activity
[7] = Induction of apoptosis in human SMMC-7221 cells assessed as early apoptotic cells at 4 uM after 48 hrs by AnnexinV-FITC/propidium iodide staining based FACSCalibur flow cytometry analysis (reference value: 0.106 %); assay type: functional
[8] = Induction of apoptosis in human SMMC-7221 cells assessed as early apoptotic cells at 8 uM after 48 hrs by AnnexinV-FITC/propidium iodide staining based FACSCalibur flow cytometry analysis (reference value: 0.106 %); assay type: functional

Work on `COc1cccc2c1N(CCCn1c[n+](Cc3ccc(C)cc3)c3cc(C)c(C)cc31)C[C@@H]1Cc3ccc(Br)cc3[C@H]21.[Br-]` yielded an IC50 (SW480) of 750 nM, an Activity [1] of 80.32% and an Activity [2] of 10.18%. It also gave an Activity [3] of 1.21%, an Activity [4] of 0.314% and an Activity [5] of 16%. It also gave a viability at 4 µM [6] of 15.2%, an Activity [7] of 0.919% and an Activity [8] of 0.157%.
